Screening data from PubChem.
ERAP1 HTS inh – human ERAP1 aminopeptidase inhibitors, primary screen, biochemical, single point, plate reader; Endoplasmic reticulum aminopeptidase 1 (Homo sapiens), Q9NZ08; recombinant ERAP1, Leu-AMC fluorescence, 60 min; inhibition, % at 10.7 µM; 340,000 compounds, 0.15% hits; AID 652197, 2013;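 active = mean replicate inhibition of at least 30%, or all replicates individually reaching that 30% level; inactive = mean below 30% and not every replicate reaching it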;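 also: 0% = neutral control wells and 100% = L-leucinethiol positive control wells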
Target sequence (Q9NZ08 whole entry, looked up): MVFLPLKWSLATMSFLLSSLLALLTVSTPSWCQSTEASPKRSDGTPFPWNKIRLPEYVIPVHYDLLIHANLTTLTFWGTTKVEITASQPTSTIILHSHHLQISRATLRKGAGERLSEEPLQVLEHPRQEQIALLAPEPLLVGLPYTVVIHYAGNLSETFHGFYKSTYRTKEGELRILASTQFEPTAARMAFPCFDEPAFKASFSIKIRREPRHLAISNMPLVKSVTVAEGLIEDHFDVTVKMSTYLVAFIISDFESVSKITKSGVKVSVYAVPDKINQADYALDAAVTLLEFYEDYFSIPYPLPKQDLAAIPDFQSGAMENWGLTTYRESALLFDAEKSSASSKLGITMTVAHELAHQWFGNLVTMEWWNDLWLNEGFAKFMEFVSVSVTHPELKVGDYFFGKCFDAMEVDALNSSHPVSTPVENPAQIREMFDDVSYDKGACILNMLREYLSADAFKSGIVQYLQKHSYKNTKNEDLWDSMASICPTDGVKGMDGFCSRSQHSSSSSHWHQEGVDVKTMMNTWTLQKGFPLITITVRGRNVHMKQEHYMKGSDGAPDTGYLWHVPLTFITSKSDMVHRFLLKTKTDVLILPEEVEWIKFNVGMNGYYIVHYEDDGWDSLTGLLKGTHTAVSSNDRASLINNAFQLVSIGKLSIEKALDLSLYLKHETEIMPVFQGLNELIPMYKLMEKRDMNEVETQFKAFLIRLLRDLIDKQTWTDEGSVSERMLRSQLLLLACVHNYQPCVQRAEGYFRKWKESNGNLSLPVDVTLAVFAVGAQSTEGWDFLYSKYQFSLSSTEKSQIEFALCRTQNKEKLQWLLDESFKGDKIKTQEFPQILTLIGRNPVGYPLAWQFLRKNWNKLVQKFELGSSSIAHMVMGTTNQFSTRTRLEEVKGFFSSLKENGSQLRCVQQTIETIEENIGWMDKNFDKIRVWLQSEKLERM
Cneo AK release – Cryptococcus neoformans cell lysis inducers, primary screen, AK release luminescence, single concentration | lysis activity, % at 15 µM | C. neoformans lysis, adenylate kinase release luminescence, 4 h; normalised: neutral wells 0, clomiphene wells 100 | AID 651654, 2012 | 360,000 compounds, 0.2% hits;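 active = mean lysis activity across replicates of at least 80%, whatever share of replicates individually reach that level; inactive = mean lysis activity below 80%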
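Assay system: C. neoformans cells. Amount: yeast cell density of 5 × 10^6 cells/mL. Technique: AK luminescence. Buffer or medium: YPD. Times: static 4 h at 37 °C with compound, 1 h detection. Dosing: single-point compound dose. Read-out: lysis from increased AK signal.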
Env fusion inh – inhibitors of HIV-1 Env-driven cell-cell fusion, primary screen, HeLa-JRFL effector, CEM21 target cells, luciferase | inhibition, % at 12.3 µM | 360,000 compounds, 1.1% hits | AID 651610, 2012;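 active = mean replicate inhibition score of at least 50 and every replicate individually at or above 50; inconclusive = only one of the two criteria met; inactive = mean below 50 and not all replicates reaching 50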;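 also: 0% = plate neutral controls and 100% = maraviroc near 300 nM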
PGC1a acetyl inh – inhibitors of PGC1a acetylation signal, primary screen, cell-based, U2OS, AlphaScreen, inhibitor mode. AlphaScreen anti-acetyl-lysine; with virally co-expressed GCN5 acetyltransferase. inhibition, % at 15.6 µM. 350,000 compounds, 0.17% hits;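 active = every replicate shows inhibition of at least 40%; inconclusive = mean inhibition at least 40% but some replicate below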;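 also: 0% = neutral control wells and 100% = positive control wells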
Ecoli rRNA inh – reduced GFP signal of wild-type E. coli, primary screen, bacterial rRNA inhibitor project, GFP/RFP fluorescence, OD600, single point; E. coli WT GFP vs humanized-ribosome RFP mutants, 24 h; stronger effect = lower value; DMSO median 0, no signal -100; 350,000 compounds, 1.6% hits; GFP signal change (wild-type ribosome), % (no concentration beside the values);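 active = significant combined selectivity score with lowered wild-type GFP, culture density cut under 30%, mutant RFP and density less affected; inactive = any of these conditions unmet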
FGF22 binding – binders of human FGF22 protein, primary screen, FGF22 synaptogenesis inhibitor project, biophysical, thermal shift, single point; activity (Tm shift, normalised), % at 9.99 µM; 340,000 compounds, 1.5% hits; recombinant FGF22 thermal shift, SYPRO orange fluorescence; percent of sucrose octasulfate shift, DMSO zero;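 active = mean Tm shift, scaled 0 neutral to 100 positive control, at about 1.3% or above, every replicate too, limit read from the data; inconclusive = no clear call, values can overlap the other calls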
* hit, by the source's call; ? = inconclusive; · = not tested or not shown; [ ] = dose if it differs, or a comment. Compounds with a hit are over-represented: about 3.5% of the library has one in this group of screens.

SMILES | ERAP1 HTS inh | Cneo AK release | Env fusion inh | PGC1a acetyl inh | Ecoli rRNA inh | FGF22 binding
CC[C@@H]1CC=CC[C@H](C)Oc2ccccc2C(=O)N(C)[C@@H](Cc2ccccc2)C(=O)N1 (mixture of isomers) | · | · | · | · | -9 | ·
Cc1ccc(C)c(OCC(O)CNC2CCCC2)c1 (stereo unspecified) | · | -3 | 6 | 5 | 1 | 0
COc1cccc(CSc2nnc(CSc3nc4nc(C)cc(C)n4n3)s2)c1 | -1 | 2 | · | -2 | -29* | 0
COc1ccc(CNC(=S)Nc2ccc(F)c(Cl)c2)cc1OC | -4 | · | -8 | -3 | -27* | 0
O=C(NCCS(=O)(=O)NCc1ccc(F)cc1)c1ccc2c(c1)OCO2 | -2 | 3 | 6 | · | 2 | 0
Cc1ccc(/C=C/C(=O)N2CC(=O)Nc3ccccc32)o1 | 14 | · | 3 | -4 | 14 | 44*
Cc1nc(N2CCC(C)CC2)c2oc3ccccc3c2n1 | · | · | · | -7 | · | ·
CC1CCCC(NCC(O)COC(c2ccc(F)cc2)c2ccc(F)cc2)C1C (stereo unspecified) | -2 | 9 | 44 | -20 | -53* | 0
CC1CCCCC1NC(=O)C1CCN(S(=O)(=O)N2CCCCCC2)CC1 (stereo unspecified) | · | 0 | -17 | -43 | · | ·
CCOC(=O)N1CCN(c2c(Nc3ccc4c(c3)OCCO4)c(=O)c2=O)CC1 | 5 | -1 | 8 | 3 | 0 | 0
Cc1cccn2c(=O)c(C=O)c(Cl)nc12 | 7 | · | 17 | · | 27 | 0
COc1ccc(/C=C2\CCCC3C2=NN(C(=O)c2scnc2C)C3c2ccc(OC)c(OC)c2)cc1OC (stereo unspecified) | · | 0 | 66* | -1 | · | ·
CC(C)NC(=O)Nc1ccc2c(c1)C(=O)N([C@@H](C)CO)C[C@H](C)[C@H](CN(C)C(=O)Nc1ccc(F)cc1)O2 | 0 | 1 | 70*[16.7 µM] | 5 | 1 | 0
C[C@@H]1CN([C@@H](C)CO)C(=O)Cc2cc(NS(=O)(=O)c3cccs3)ccc2O[C@H]1CN(C)S(=O)(=O)c1ccccc1 | 0 | 58 | -11[16.7 µM] | 0 | -5 | -1
O=C(N/N=C/c1cccnc1)c1ccc(CN2c3cccc4cccc(c34)S2(=O)=O)cc1 | -3 | -1 | 6 | · | -18* | 0
CC1CCCC2(C1)NC(=S)c1c(sc3c1CCCC3)N2 (stereo unspecified) | · | -5 | -70 | 1 | · | ·
C[C@H]1CCCCO[C@H](CN(C)Cc2ccc(Cl)c(Cl)c2)[C@@H](C)CN([C@@H](C)CO)C(=O)c2cc(NS(=O)(=O)c3ccccc3)ccc2O1 | 4 | · | · | -2 | -5 | 0
Cc1ccc(N=c2c([N+](=O)[O-])nn(-c3ccccc3)n2O)c(C)c1 | 2 | -7 | · | 0 | -25* | 0
OCCN1CCN(CC(O)COC(c2ccc(F)cc2)c2ccc(F)cc2)CC1 (stereo unspecified) | -1 | -2 | -4 | 2 | -4 | 0
COc1ccccc1C(=O)Nc1ccccc1SC | · | -3 | -46 | -11 | · | ·
Cc1ccc(NC(=O)Cc2csc(-c3ccccc3)n2)cc1F | 4 | · | 16 | · | -2 | 0
Cc1ccc(C(=O)Nc2ccccc2-c2ccccc2)o1 | · | -7 | · | -13 | · | ·
CC(C)C[C@H](CO)N(Cc1ccccc1)S(=O)(=O)N(Cc1ccccc1)[C@@H](CO)CC(C)C | -3 | -1 | 109* | -26 | -3 | -1
C[C@H](CO)N1C[C@H](C)[C@H](CN(C)S(=O)(=O)c2cccc(C#N)c2)OCc2ccccc2-c2c(n(C)c3ccccc23)C1=O | 0 | 1 | 57*[16.7 µM] | 8 | -10 | 0
Cc1ccc(S(=O)(=O)N2CCN(C(=O)CNC(=O)c3ccc(Br)o3)CC2)cc1 | 0 | · | 64* | · | 1 | ·
SMILES | ERAP1 HTS inh | Cneo AK release | Env fusion inh | PGC1a acetyl inh | Ecoli rRNA inh | FGF22 binding
CN(C(=O)c1ccc(COc2ccccc2Cl)o1)c1ccccc1 | -1 | -1 | 21 | -9 | -56 | 0
Nc1nonc1-n1nnc(C(=O)N/N=C/c2ccccc2Cl)c1CSc1ccccc1 | 1 | -1 | -5 | 28 | -18* | 0
c1ccc2c(c1)[nH]c1c(N3CCC4(CC3)OCCO4)ncnc12 | · | 1 | · | · | · | ·
Cc1ccc(C2NC(=O)c3c(sc(C)c3C)N2)c(O)c1 (stereo unspecified) | · | · | -96 | -8 | · | ·
O=C(Cc1c(Cl)cccc1Cl)Nc1cccnc1 | -6 | · | -4 | · | 4 | 43*
COc1ccc2nc(N=Nc3ccc(N(C)C)cc3)sc2c1 | · | -9 | -383 | 13 | · | ·
O=C(NC1CCCCC1)c1ccc(-c2ccccc2)cc1 | 9 | -2 | -28 | · | 6 | 0
O=C(NC1CCCc2ccccc21)c1ccc([N+](=O)[O-])cc1 (stereo unspecified) | -3 | -1 | -5 | · | -5 | 43*
CO[C@@H]1CN(C)C(=O)c2ccc(NC(=O)C3CCOCC3)cc2OC[C@H](C)N(CC2CC2)C[C@@H]1C | 3 | -12 | · | -5 | 4 | 0
C=C1CCN(C(CC(C)C)C(=O)OC)S(=O)(=O)c2ccccc21 (stereo unspecified) | 1 | 0 | 22 | -13 | -25 | 0
CCOC(=O)C1CCN(S(=O)(=O)Cc2ccccc2)CC1 | 3 | · | · | · | 1 | 0
Cc1cc(-c2nnc(SCC(=O)c3ccc(Cl)cc3)o2)no1 | -1 | -1 | -5 | -9 | 13 | 44*
CC(C)c1ccc(/C=N/Nc2ccc(C(=O)O)cc2)cc1 | -19 | · | 66* | · | -3 | 44*
CNC(=S)NNC(=O)c1noc(C)c1C(=O)N1CCN(C(c2ccccc2)c2ccccc2)CC1 | -2 | · | 3 | 5 | 3 | 44*
C[C@H]1CCCCO[C@@H](CN(C)Cc2ccc(C(F)(F)F)cc2)[C@@H](C)CN([C@@H](C)CO)C(=O)c2cc(NC(=O)Nc3cccc4ccccc34)ccc2O1 | · | -4 | 61*[16.7 µM] | 37 | -8 | 0
C[C@@H]1CCCCO[C@@H](CN(C)C(=O)c2ccncc2)[C@H](C)CN([C@@H](C)CO)C(=O)c2cc(NC(=O)CCC(F)(F)F)ccc2O1 | · | 3 | -5[16.7 µM] | 1 | 2 | 0
